ChEMBL document CHEMBL1122008, “Lipophilic 5'-(alkyl phosphate) esters of 1-beta-D-arabinofuranosylcytosine and its N4-acyl and 2,2'-anhydro-3'-O-acyl derivatives as potential prodrugs” (1982)

Assays:
Type in all cases: functional
[1] = tested on: B16; assay: Growth inhibition of B16 mouse melanoma cells in culture was determined; details: read-out: ID50 (the source's name)
Method in brief: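 B16 mouse melanoma monolayers in McCoy's 5A with 10% whole fetal calf serum, streptomycin and penicillin, 37 °C, 5% CO2. Drugs were dissolved in 0.05 M pH 7.4 potassium phosphate buffer or Me2SO and dosed at regularly spaced concentrations, generally 10^-7 to 10^-3 M. Cells were counted after 48 h; ID50 versus untreated controls was read from dose–response curves, triplicate.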

[2] = tested on: L1210; assay: Growth inhibition of cultured L1210 mouse leukemia cells was determined; details: read-out: ID50 (the source's name)
Method in brief: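 L1210 mouse leukemia cells in suspension in Eagle's MEM with 15% whole (non-dialyzed, non-heat-inactivated) fetal calf serum, antibiotics and 0.05 mM 2-mercaptoethanol, 37 °C, 5% CO2. Drugs in pH 7.4 phosphate buffer or Me2SO, generally 10^-7 to 10^-3 M. Coulter cell counts at 48 h; ID50 relative to untreated controls from dose–response curves, triplicate.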

[3] = tested on: Mus musculus; assay: Antitumor activity against L1210 leukemia in mice (Average 7-day weight change (%)) at the dose of 115 mg/kg
Method in brief: (§1)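 Male B6D2F1J mice, groups of five to nine, inoculated ip with 10^5 L1210 cells on day 0. Drug treatment started day 1 on qd×5 or q4d(2,6) schedule. Vehicles: ara-C in sterile water; the n-butyl phosphate ester in 0.05 M pH 7.4 potassium phosphate buffer; others as suspensions in 0.4% Tween 80/0.5% low-density CMC/0.9% benzyl alcohol/0.9% saline. Mice weighed days 1 and 7; 7-day weight change given as g/mouse and %.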

[4] = tested on: Mus musculus; assay: Antitumor activity against L1210 leukemia in mice (Average weight per mouse on day 1.) at the dose of 115 mg/kg
Method in brief: (§2)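 Male B6D2F1J mice (5–9 per group) received 10^5 L1210 cells i.p. on day 0 and drug from day 1, given qd×5 or q4d(2,6). Vehicles were sterile water, 0.05 M potassium phosphate pH 7.4, or 0.4% Tween 80/0.5% CMC/0.9% benzyl alcohol/0.9% saline. Read-out is average body weight per mouse (g) on day 1.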

[5] = tested on: Mus musculus; assay: Antitumor activity against L1210 leukemia in mice (Average 7-day weight change (%)) at the dose of 230 mg/kg; method in brief: as §1
[6] = tested on: Mus musculus; assay: Antitumor activity against L1210 leukemia in mice (Average 7-day weight change (%)) at the dose of 460 mg/kg; method in brief: as §1
[7] = tested on: Mus musculus; assay: Antitumor activity against L1210 leukemia in mice (Average weight per mouse on day 1.) at the dose of 230 mg/kg; method in brief: as §2
[8] = tested on: Mus musculus; assay: Antitumor activity against L1210 leukemia in mice (Average 7-day weight change) at the dose of 230 mg/kg; method in brief: as §1
[9] = tested on: Mus musculus; assay: Antitumor activity against L1210 leukemia in mice (Percent increase in life span.) at the dose of 460 mg/kg (mice surviving 20 or more days)
Method in brief: (§3)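 Male B6D2F1J mice, groups of 5–9, inoculated ip with 10^5 L1210 cells on day 0. Dosing starts day 1 on a qd×5 or q4d(2,6) schedule. Vehicles are sterile water, pH 7.4 0.05 M potassium phosphate buffer, or 0.4% Tween 80/0.5% CMC/0.9% benzyl alcohol/0.9% saline. %ILS = (T/C − 1)×100 from median survival. Weights taken days 1 and 7.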

[10] = tested on: Mus musculus; assay: Antitumor activity against L1210 leukemia in mice (Percent increase in life span.) at the dose of 230 mg/kg; method in brief: as §3
[11] = tested on: Mus musculus; assay: Antitumor activity against L1210 leukemia in mice (Average weight per mouse on day 1.) at the dose of 460 mg/kg; method in brief: as §2
[12] = tested on: Mus musculus; assay: Antitumor activity against L1210 leukemia in mice (Average 7-day weight change) at the dose of 460 mg/kg; method in brief: as §1
[13] = tested on: Mus musculus; assay: Antitumor activity against L1210 leukemia in mice (Percent increase in life span.) at the dose of 115 mg/kg; method in brief: as §3
[14] = tested on: Mus musculus; assay: Antitumor activity against L1210 leukemia in mice (Average 7-day weight change) at the dose of 115 mg/kg; method in brief: as §1
[15] = tested on: Mus musculus; assay: Antitumor activity against L1210 leukemia in mice (Average 7-day weight change (%)) at the dose of 113 mg/kg; details: dose 133 mg/kg; in the assay text read “133 mg/kg” for “113 mg/kg”; method in brief: as §1
[16] = tested on: Mus musculus; assay: Antitumor activity against L1210 leukemia in mice (Percent increase in life span.) at the dose of 267 mg/kg (mice surviving 20 or more days); method in brief: as §3
[17] = tested on: Mus musculus; assay: Antitumor activity against L1210 leukemia in mice (Average weight per mouse on day 1.) at the dose of 267 mg/kg; method in brief: as §2
[18] = tested on: Mus musculus; assay: Antitumor activity against L1210 leukemia in mice (Average 7-day weight change (%)) at the dose of 267 mg/kg; method in brief: as §1
[19] = tested on: Mus musculus; assay: Antitumor activity against L1210 leukemia in mice (Average 7-day weight change) at the dose of 267 mg/kg; method in brief: as §1
[20] = tested on: Mus musculus; assay: Antitumor activity against L1210 leukemia in mice (Average 7-day weight change) at the dose of 200 mg/kg; method in brief: as §1
[21] = tested on: Mus musculus; assay: Antitumor activity against L1210 leukemia in mice (Average 7-day weight change) at the dose of 113 mg/kg; method in brief: as §1
[22] = tested on: Mus musculus; assay: Antitumor activity against L1210 leukemia in mice (Average weight per mouse on day 1.) at the dose of 113 mg/kg; method in brief: as §2
[23] = tested on: Mus musculus; assay: Antitumor activity against L1210 leukemia in mice (Average 7-day weight change (%)) at the dose of 200 mg/kg; method in brief: as §1
[24] = tested on: Mus musculus; assay: Antitumor activity against L1210 leukemia in mice (Percent increase in life span.) at the dose of 200 mg/kg (mice surviving 20 or more days); method in brief: as §3
[25] = tested on: Mus musculus; assay: Antitumor activity against L1210 leukemia in mice (Average weight per mouse on day 1.) at the dose of 200 mg/kg; method in brief: as §2
[26] = tested on: Mus musculus; assay: Antitumor activity against L1210 leukemia in mice (Percent increase in life span.) at the dose of 113 mg/kg; method in brief: as §3
[27] = tested on: Mus musculus; assay: Antitumor activity against L1210 leukemia in mice (Average weight per mouse on day 1.) at the dose of 130 mg/kg; method in brief: as §2
[28] = tested on: Mus musculus; assay: Antitumor activity against L1210 leukemia in mice (Percent increase in life span.) at the dose of 260 mg/kg; method in brief: as §3
[29] = tested on: Mus musculus; assay: Antitumor activity against L1210 leukemia in mice (Average 7-day weight change) at the dose of 260 mg/kg; method in brief: as §1
[30] = tested on: Mus musculus; assay: Antitumor activity against L1210 leukemia in mice (Average 7-day weight change (%)) at the dose of 130 mg/kg; method in brief: as §1
[31] = tested on: Mus musculus; assay: Antitumor activity against L1210 leukemia in mice (Average weight per mouse on day 1.) at the dose of 260 mg/kg; method in brief: as §2
[32] = tested on: Mus musculus; assay: Antitumor activity against L1210 leukemia in mice (Average 7-day weight change (%)) at the dose of 260 mg/kg; method in brief: as §1
[33] = tested on: Mus musculus; assay: Antitumor activity against L1210 leukemia in mice (Percent increase in life span.) at the dose of 130 mg/kg; method in brief: as §3
[34] = tested on: Mus musculus; assay: Antitumor activity against L1210 leukemia in mice (Average 7-day weight change (%)) at the dose of 390 mg/kg; method in brief: as §1
[35] = tested on: Mus musculus; assay: Antitumor activity against L1210 leukemia in mice (Percent increase in life span.) at the dose of 390 mg/kg; method in brief: as §3
[36] = tested on: Mus musculus; assay: Antitumor activity against L1210 leukemia in mice (Average 7-day weight change) at the dose of 130 mg/kg; method in brief: as §1
[37] = tested on: Mus musculus; assay: Antitumor activity against L1210 leukemia in mice (Average 7-day weight change) at the dose of 390 mg/kg; method in brief: as §1
[38] = tested on: Mus musculus; assay: Antitumor activity against L1210 leukemia in mice (Average weight per mouse on day 1.) at the dose of 390 mg/kg; method in brief: as §2

Structure (SMILES): CCCCCCCCOP(=O)(O)OC[C@H]1O[C@@H](n2ccc(N)nc2=O)[C@@H](O)[C@@H]1O
- IC50 [1]: 360 µM
- IC50 [2]: 11 µM

Structure (SMILES): CCOP(=O)(O)OC[C@H]1O[C@@H](n2ccc(N)nc2=O)[C@@H](O)[C@@H]1O
- IC50 [1]: 70 µM
- IC50 [2]: 4 µM

Structure (SMILES): CCCCCCCCCCCCCCCCOP(=O)(O)OC[C@H]1O[C@@H](n2ccc(N)nc2=O)[C@@H](O)[C@@H]1O
- IC50 [2]: 11 µM

Structure (SMILES): CCCCCCOP(=O)(O)OC[C@H]1O[C@@H](n2ccc(N)nc2=O)[C@@H](O)[C@@H]1O
- IC50 [2]: 7.8 µM

Structure (SMILES): CCCCCCCCCCCCCCCC(=O)O[C@H]1[C@@H]2Oc3nc(=N)ccn3[C@@H]2O[C@@H]1COP(=O)(O)OCCCCCC
- Weight change [3]: 10%
- Average weight [4]: 20.6 g mouse-1
- Weight change [5]: 8%
- Weight change [6]: 14%
- Average weight [7]: 22.2 g mouse-1
- Weight change [8]: 1.8 g mouse-1
- ILS at 460 mg/kg [9]: 75%
- ILS at 230 mg/kg [10]: 37%
- Average weight [11]: 19.8 g mouse-1
- Weight change [12]: 2.8 g mouse-1
- ILS at 115 mg/kg [13]: 25%
- Weight change [14]: 2 g mouse-1

Structure (SMILES): CCCCCCCCCCCCCCCC(=O)O[C@H]1[C@@H]2Oc3nc(=N)ccn3[C@@H]2O[C@@H]1COP(=O)(O)OCCOCC
- Weight change [15]: -11%
- ILS at 267 mg/kg [16]: 150%
- Average weight [17]: 24 g mouse-1
- Weight change [18]: -16%
- Weight change [19]: -3.6 g mouse-1
- Weight change [20]: -4 g mouse-1
- Weight change [21]: -2.6 g mouse-1
- Average weight [22]: 24 g mouse-1
- Weight change [23]: -16%
- ILS at 200 mg/kg [24]: 137%
- Average weight [25]: 24.4 g mouse-1
- ILS at 113 mg/kg [26]: 112%

Structure (SMILES): CCCCCCCCCCCCCCCC(=O)O[C@H]1[C@@H]2Oc3nc(=N)ccn3[C@@H]2O[C@@H]1COP(=O)(O)OCCCC
- Average weight [27]: 23 g mouse-1
- ILS at 260 mg/kg [28]: 62%
- Weight change [29]: 0.9 g mouse-1
- Weight change [30]: 4%
- Average weight [31]: 22.8 g mouse-1
- Weight change [32]: 4%
- ILS at 130 mg/kg [33]: 62%
- Weight change [34]: -7%
- ILS at 390 mg/kg [35]: 74%
- Weight change [36]: 0.9 g mouse-1
- Weight change [37]: -1.6 g mouse-1
- Average weight [38]: 24.5 g mouse-1

Structure (SMILES): Nc1ccn([C@@H]2O[C@H](COP(=O)(O)OCC(O)COCc3ccccc3)[C@@H](O)[C@@H]2O)c(=O)n1 (stereo partly drawn)
- IC50 [1]: 25 µM
- IC50 [2]: 1 µM

Structure (SMILES): Nc1ccn([C@@H]2O[C@H](COP(=O)(O)OCC(O)CO)[C@@H](O)[C@@H]2O)c(=O)n1 (stereo partly drawn)
- IC50 [1]: 26 µM
- IC50 [2]: 0.65 µM

Structure (SMILES): Nc1ccn([C@@H]2O[C@H](COP(=O)(O)O)[C@@H](O)[C@H]2O)c(=O)n1
- IC50 [1]: 1.5 µM
- IC50 [2]: 0.35 µM
